Measured values as given in ChEMBL document CHEMBL2169835, “Flavonoid dimers as novel, potent antileishmanial agents” (J Med Chem, 2012).

Assays:
Leishmania donovani [1] = assay: Antimicrobial activity against axenically grown Leishmania donovani amastigotes; format: functional, organism-based
[2] = Therapeutic index, ratio of IC50 for mouse Peritoneal macrophages to IC50 for SSG-resistant Leishmania donovani 39 amastigote infected in mouse peritoneal macrophages; settings: read-out: Ratio IC50
[3] = Cytotoxicity against mouse Peritoneal macrophages cells after 72 hrs by MTS assay; format: cell-based; settings: Peritoneal macrophage cell
Outline: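 Primary mouse peritoneal elicited macrophages were seeded at 2 × 10^4 cells per well in DMEM with 10% heat-inactivated FBS. They were exposed to graded doses for 72 h at 37 °C in 5% CO2. Survival was read by MTS/PMS tetrazolium reduction (OD 490 nm) relative to untreated control. The IC50 was the concentration halving OD. Results are mean ± SEM of 1–4 independent experiments.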

Leishmania donovani [4] = assay: Antimicrobial activity against SSG-resistant Leishmania donovani 39 amastigote infected in mouse peritoneal macrophages assessed as inhibition of parasite growth after 72 hrs by Giemsa staining method; format: functional, organism-based; settings: Leishmania donovani, 39, 72 h
Outline: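 Mouse peritoneal elicited macrophages were seeded on coverslips at 1 × 10^5 cells per well in DMEM with 10% heat-inactivated FBS and left to attach overnight. They were infected overnight with late-log Ld39 promastigotes (parasite:macrophage 20:1) at 37 °C, 5% CO2, then washed. Compounds were applied for 72 h at 37 °C. Giemsa-stained amastigotes per 100 macrophages gave IC50; N = 1−3.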

Leishmania donovani [5] = assay: Antimicrobial activity against SSG-resistant Leishmania donovani 39 promastigote assessed as inhibition of parasite growth after 72 hrs by MTS assay; format: functional, organism-based; settings: Leishmania donovani, 39, 72 h
Outline: (§1)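 Promastigotes were grown in Schneider's medium pH 6.9 with 10% heat-inactivated FBS at 27 °C, seeded at 1 × 10^5 per well, and exposed to serial concentrations for 72 h at 27 °C. Compounds were in DMSO (≤1% final) or water. MTS:PMS (20:1) was added for 4 h, then OD490 was read. Survival was % of untreated control; IC50 = concentration halving OD; N = 1−4.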

Leishmania donovani [6] = assay: Antimicrobial activity against wild-type Leishmania donovani AG83 promastigote assessed as inhibition of parasite growth after 72 hrs by MTS assay; format: functional, organism-based; settings: AG83, 72 h
Outline: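 Promastigotes were grown in Schneider's medium pH 6.9 with 10% heat-inactivated FBS at 27 °C, seeded at 1 × 10^5 per well, and exposed to serial concentrations for 72 h at 27 °C. Compounds were in DMSO (≤1% final) or water. MTS:PMS (20:1) was added for 4 h, then OD490 was read.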

RAW264.7 = assay: Cytotoxicity against mouse RAW264.7 cells after 72 hrs by MTS assay; format: cell-based; settings: RAW264.7, 72 h
Outline: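 RAW 264.7 murine macrophage line was plated at 1 × 10^4 cells per well in supplemented DMEM. Cells received a graded compound series for 72 h at 37 °C, 5% CO2, with a maximum of 1% DMSO. Viability was measured by MTS with PMS coupling at OD 490 nm, as percent of untreated control. The IC50 was the concentration reducing OD by half, given as mean ± SEM, N = 1–4.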

Leishmania donovani [7] = assay: Antimicrobial activity against pentamidine-resistant Leishmania donovani AG83PentR50 promastigote assessed as inhibition of parasite growth after 72 hrs by MTS assay; format: functional, organism-based; settings: AG83PentR50, 72 h; outline: as §1
Leishmania donovani [8] = assay: Selectivity ratio of IC50 for Leishmania donovani promastigote to IC50 for SSG-resistant Leishmania donovani 39 amastigote infected in mouse peritoneal macrophages; format: functional
[9] = Therapeutic index, ratio of IC50 for mouse Peritoneal macrophages to IC50 for SSG-resistant Leishmania donovani 39 promastigote; settings: read-out: Ratio IC50
Outline: (§2)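 Index is PEM cytotoxicity IC50 over promastigote IC50. For PEM, cells were seeded at 2 × 10^4 per well in supplemented DMEM, given graded doses for 72 h at 37 °C, 5% CO2, and read by MTS survival.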

[10] = Therapeutic index, ratio of IC50 for mouse Peritoneal macrophages to IC50 for pentamidine-resistant Leishmania donovani AG83PentR50 promastigote; settings: read-out: Ratio IC50; outline: as §2
[11] = Therapeutic index, ratio of IC50 for mouse PEM cells to IC50 for wild-type Leishmania donovani AG83 promastigote; format: cell-based; settings: read-out: Ratio IC50; outline: as §2

Q: Which IC50 (Leishmania donovani [1]) does the source give for `COc1cc(O)c2c(=O)cc(-c3ccc(OC)c(-c4c(O)cc(O)c5c(=O)cc(-c6ccc(O)cc6)oc45)c3)oc2c1` [GINKGETIN] here?
A: Its IC50 is 2.8 µM.

Q: Which selectivity ratio [2] does the source give for `O=c1cc(-c2ccc(OCCOCCN(CCOCCOc3ccc(-c4cc(=O)c5cc(F)ccc5o4)cc3)Cc3ccncc3)cc2)oc2ccc(F)cc12` here?
A: The selectivity ratio was over 32.3.

Q: And the IC50 [3]?
A: Its IC50 is over 100 µM.

Q: And the IC50 (Leishmania donovani [4])?
A: The IC50 was 3.1 µM.

Q: What about the IC50 (Leishmania donovani [5]) of the same molecule?
A: The IC50 was 0.36 µM.

Q: And the IC50 (Leishmania donovani [6])?
A: The IC50 was 0.31 µM.

Q: For `COc1ccc(-c2cc(=O)c3c(O)cc(O)c(-c4cc(-c5cc(=O)c6c(O)cc(OC)cc6o5)ccc4OC)c3o2)cc1` [SCIADOPITISIN], which IC50 (Leishmania donovani [1]) is on record?
A: The IC50 was 8.2 µM.

Q: Which results are given for `CCCCCCCCCCCCCCCCOP(=O)([O-])OCC[N+](C)(C)C` [MILTEFOSINE]?
A: IC50 [3]: 75.3 µM; IC50 (RAW264.7): 20 µM; IC50 (Leishmania donovani [4]): 16 µM; IC50 (Leishmania donovani [7]): 9.3 µM; IC50 (Leishmania donovani [5]): 17.3 µM

Q: Which results are given for `O=c1cc(-c2ccccc2OCCOCCN(CCOCCOc2ccccc2-c2cc(=O)c3ccccc3o2)Cc2ccncc2)oc2ccccc12`?
A: selectivity ratio [2]: > 1.6; IC50 [3]: > 11 µM; IC50 (Leishmania donovani [4]): 7 µM; IC50 (Leishmania donovani [5]): 4 µM; IC50 (Leishmania donovani [6]): 2.3 µM

Q: With `O=c1c(O)c(-c2ccc(O)c(O)c2)oc2cc(O)cc(O)c12` [QUERCETIN] as the molecule, how does the “Ratio IC50” value (Leishmania donovani [8]) read?
A: Its value is 17.

Q: And the selectivity ratio [2]?
A: Its selectivity ratio is over 16.7.

Q: What about the selectivity ratio [9] of the same molecule?
A: Its selectivity ratio is over 1.

Q: And the selectivity ratio [10]?
A: Its selectivity ratio is over 1.4.

Q: What about the selectivity ratio [11] of the same molecule?
A: The selectivity ratio was over 1.

Q: And the IC50 [3]?
A: Its IC50 is over 100 µM.

Q: What about the IC50 (RAW264.7) of the same molecule?
A: The IC50 was 95.6 µM.

Q: And the IC50 (Leishmania donovani [4])?
A: Its IC50 is 6 µM.

Q: And the IC50 (Leishmania donovani [7])?
A: Its IC50 is 69.6 µM.

Q: And the IC50 (Leishmania donovani [5])?
A: Its IC50 is over 100 µM.

Q: What about the IC50 (Leishmania donovani [6]) of the same molecule?
A: The IC50 was 103 µM.

Q: What does the source list for `O=c1cc(-c2ccc(OCCN(CCOc3ccc(-c4cc(=O)c5ccccc5o4)cc3)Cc3ccncc3)cc2)oc2ccccc12`?
A: selectivity ratio [2]: > 10; IC50 [3]: > 58 µM; IC50 (Leishmania donovani [4]): 5.8 µM; IC50 (Leishmania donovani [5]): > 50 µM; IC50 (Leishmania donovani [6]): 1.4 µM

Q: For `COc1c(-c2ccc(OCCOCCN(CCOCCOc3ccc(-c4oc5ccccc5c(=O)c4OC)cc3)Cc3ccncc3)cc2)oc2ccccc2c1=O`, which selectivity ratio [2] is on record?
A: Its selectivity ratio is over 9.6.

Q: What about the IC50 [3] of the same molecule?
A: The IC50 was over 50 µM.

Q: What about the IC50 (Leishmania donovani [4]) of the same molecule?
A: Its IC50 is 5.2 µM.

Q: What about the IC50 (Leishmania donovani [5]) of the same molecule?
A: The IC50 was 0.98 µM.

Q: And the IC50 (Leishmania donovani [6])?
A: Its IC50 is 0.98 µM.

Q: What does the source list for `O=c1cc(-c2ccc(OCCOCCN(CCOCCOc3ccc(-c4cc(=O)c5ccccc5o4)cc3)Cc3ccnc(Br)c3)cc2)oc2ccccc12`?
A: selectivity ratio [2]: > 10; IC50 [3]: > 100 µM; IC50 (Leishmania donovani [4]): > 10 µM; IC50 (Leishmania donovani [5]): > 50 µM; IC50 (Leishmania donovani [6]): 1.8 µM

Q: With `O=c1cc(-c2ccc(OCCOCCN(CCOCCOc3ccc(-c4cc(=O)c5ccccc5o4)cc3)Cc3ccncn3)cc2)oc2ccccc12` as the molecule, how does the selectivity ratio [2] read?
A: Its selectivity ratio is over 23.6.

Q: What about the IC50 [3] of the same molecule?
A: Its IC50 is over 33 µM.

Q: What about the IC50 (Leishmania donovani [4]) of the same molecule?
A: Its IC50 is 1.4 µM.

Q: And the IC50 (Leishmania donovani [5])?
A: The IC50 was 0.58 µM.

Q: And the IC50 (Leishmania donovani [6])?
A: The IC50 was 0.44 µM.

Q: For `Cc1ccc2c(=O)cc(-c3ccc(OCCOCCOCCOCCOCCOCCOc4ccc(-c5cc(=O)c6ccc(C)cc6o5)cc4)cc3)oc2c1`, which IC50 (RAW264.7) is on record?
A: The IC50 was 5.3 µM.

Q: And the IC50 (Leishmania donovani [7])?
A: The IC50 was 4.1 µM.

Q: What about the IC50 (Leishmania donovani [5]) of the same molecule?
A: The IC50 was 5.3 µM.

Q: What about the IC50 (Leishmania donovani [6]) of the same molecule?
A: The IC50 was 6.7 µM.

Q: What does the source list for `O=c1cc(-c2ccc(OCCOCCOCCOCCOCCOc3ccc(-c4cc(=O)c5ccccc5o4)cc3)cc2)oc2ccccc12`?
A: IC50 (RAW264.7): 8.9 µM; IC50 (Leishmania donovani [7]): 10.4 µM; IC50 (Leishmania donovani [5]): 7.8 µM; IC50 (Leishmania donovani [6]): 5.3 µM

Q: For `Cc1ccc2c(=O)cc(-c3ccc(OCCOCCOCCOCCOCCOc4ccc(-c5cc(=O)c6ccc(C)cc6o5)cc4)cc3)oc2c1`, which IC50 (RAW264.7) is on record?
A: The IC50 was over 80 µM.

Q: And the IC50 (Leishmania donovani [7])?
A: The IC50 was 3.8 µM.

Q: And the IC50 (Leishmania donovani [5])?
A: Its IC50 is 7.9 µM.

Q: And the IC50 (Leishmania donovani [6])?
A: The IC50 was 4.4 µM.

Q: Which IC50 (Leishmania donovani [1]) does the source give for `O=c1cc(-c2ccc(Oc3c(O)cc(O)c4c(=O)cc(-c5ccc(O)cc5)oc34)cc2)oc2cc(O)cc(O)c12` [LANAROFLAVONE] here?
A: Its IC50 is 7.2 µM.

Q: Which results are given for `O=c1cc(-c2ccc(OCCOCCOCCOCCOCCOCCOCCOc3ccc(-c4cc(=O)c5ccccc5o4)cc3)cc2)oc2ccccc12`?
A: IC50 (RAW264.7): 4.8 µM; IC50 (Leishmania donovani [7]): 7.3 µM; IC50 (Leishmania donovani [5]): 10.3 µM; IC50 (Leishmania donovani [6]): 6.2 µM
